SUMO1-SIM PPI = SUMO1-SIM interaction modulation. P63165. SUMO1 binding to a labelled peptide, TR-FRET, 1 h. inhibition, % at 20 µM. 360,000 tested, 0.33% active; in the data active = inhibition above about 37%
STEP block = blocks human striatal-enriched tyrosine phosphatase; P54829; recombinant STEP, OMFP fluorogenic substrate, fluorescence; inhibition, % at 20 µM; 360,000 tested, 0.25% active; AID 588621;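 active = inhibition at 20 µM, scaled per plate between control wells, above about 37%, limit read from the data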
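Material: STEP (striatal-enriched tyrosine phosphatase) enzyme, cell-free | Medium: 50 mM Bis-Tris pH 6.0 with 2.5 mM DTT and 0.005% Tween 20 | Read-out: Percent inhibition scaled to no-enzyme and uninhibited-enzyme controls, plate-pattern corrected | Signal: Fluorescence read at 480 nm ex / 540 nm em | Times: 20 min reaction, room temperature, in the dark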
Scp1 inh = inhibitors of human Scp-1 phosphatase; Q9GZU7; Recombinant Scp1, phosphopeptide, malachite green phosphate absorbance; inhibition, % at 20 µM; 340,000 tested, 0.88% active; AID 493091;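 active = inhibition above about 50% at 20 µM, limit read from the data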
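System: truncated SCP-1 phosphatase (76-261aa); medium: Tris acetate buffer pH 5.5 with MgCl2 and Tween-20; incubation: 45 min room-temperature reaction, 5 min colour, 30 min stabiliser; compound: single 20 µM dose, 1% DMSO; reagent: Phosphorylated 17-residue peptide substrate; read-out: % inhibition at 20 µM; technique: colorimetric free-phosphate detection, absorbance 630 nm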
LMPTP block = blocks human LMPTP phosphatase. P24666. recombinant LMPTP-A, OMFP fluorogenic substrate, fluorescence intensity. inhibition, % at 20 µM. 360,000 tested, 0.22% active;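 active = compounds that cut the enzyme signal by at least half of the control window in the single-dose screen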
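Assay system: LMPTP-A enzyme. Input: 0.625 nM LMPTP-A final. Probe or stimulus: 400 µM OMFP. Compound dosing: single 20 µM dose. Schedule: 50 min dark incubation at room temperature. Detection: fluorescence intensity of OMFP turnover product. Read-out: percent inhibition versus substrate-only and uninhibited controls. Benchmarks: no-enzyme low control, uninhibited high control.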
DNMT1 inh = DNMT1 (human) enzyme inhibition; inhibition (reported as % activation of signal), % at 10 µM; 360,000 tested, 0.83% active; AID 588458; DNMT1 molecular beacon, Hinp1I cleavage, fluorescence; in the data active = inhibition above about 50%
Target sequence (P26358 504-1616 limits assumed): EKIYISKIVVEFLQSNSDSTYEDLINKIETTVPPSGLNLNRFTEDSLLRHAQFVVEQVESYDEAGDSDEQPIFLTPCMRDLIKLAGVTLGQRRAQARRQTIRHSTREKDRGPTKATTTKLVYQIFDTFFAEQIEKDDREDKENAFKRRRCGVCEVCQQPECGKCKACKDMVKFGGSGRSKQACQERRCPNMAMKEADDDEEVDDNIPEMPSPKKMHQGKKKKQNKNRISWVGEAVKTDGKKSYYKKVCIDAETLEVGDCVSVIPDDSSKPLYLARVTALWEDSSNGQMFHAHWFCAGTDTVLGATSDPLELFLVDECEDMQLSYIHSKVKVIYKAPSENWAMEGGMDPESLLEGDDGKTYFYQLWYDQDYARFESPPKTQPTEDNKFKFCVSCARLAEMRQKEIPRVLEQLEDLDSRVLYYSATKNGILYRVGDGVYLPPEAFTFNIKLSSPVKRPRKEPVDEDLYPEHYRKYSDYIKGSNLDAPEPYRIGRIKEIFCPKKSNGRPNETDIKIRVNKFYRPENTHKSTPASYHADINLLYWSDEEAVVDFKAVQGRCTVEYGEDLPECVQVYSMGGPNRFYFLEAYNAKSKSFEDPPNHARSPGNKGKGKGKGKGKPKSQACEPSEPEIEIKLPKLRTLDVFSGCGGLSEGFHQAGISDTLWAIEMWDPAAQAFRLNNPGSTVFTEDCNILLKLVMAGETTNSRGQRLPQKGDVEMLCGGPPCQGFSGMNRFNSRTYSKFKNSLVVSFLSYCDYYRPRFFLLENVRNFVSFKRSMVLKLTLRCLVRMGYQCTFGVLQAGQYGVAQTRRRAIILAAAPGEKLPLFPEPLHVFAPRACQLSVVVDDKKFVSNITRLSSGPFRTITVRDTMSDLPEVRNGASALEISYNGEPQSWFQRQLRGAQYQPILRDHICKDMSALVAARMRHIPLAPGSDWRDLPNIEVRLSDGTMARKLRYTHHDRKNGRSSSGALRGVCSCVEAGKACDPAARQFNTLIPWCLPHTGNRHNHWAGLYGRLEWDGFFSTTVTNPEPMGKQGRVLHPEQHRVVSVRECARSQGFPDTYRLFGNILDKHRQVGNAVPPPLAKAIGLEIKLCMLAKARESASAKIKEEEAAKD
Beacon interf DR = counter-screen for DNMT1 inhibitors: spectral interference, dose response. shares compounds with DNMT1 inh. molecular beacon fluorescence. IC50, µM. 200 tested, under 10 active; call rule not given here
DNMT1 inh conf = DNMT1 inhibition confirmation, single concentration. shares compounds with DNMT1 inh. DNMT1 molecular beacon HinP1I cleavage, fluorescence. inhibition, % at 10 µM. 2,300 tested, 8% active. AID 602385;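 active = average inhibition of at least 30% in the single-concentration confirmation test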
DNMT1 interf = counter-screen for DNMT1 inhibitors: spectral interference; shares compounds with DNMT1 inh; 2,300 tested, 1% active; activation (fluorescence interference), % at 10 µM; DNMT1 molecular beacon spectral interference counterscreen, fluorescence 485/520; AID 602387;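 active = activation of at least 30% at 10 µM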;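 note: DNMT1 catalytic domain with a HinP1I cleavage step and a FAM/dabcyl DNA beacon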
A number is an active result; . = inactive; / = no result shown; ! = not active in a repeat. An excerpt weighted towards active compounds, which were near 1.8% of everything screened.

SMILES	SUMO1-SIM PPI	STEP block	Scp1 inh	LMPTP block	DNMT1 inh	DNMT1 inh conf	DNMT1 interf	others
NC(=O)C1CC(=O)N(c2ccc(OCc3ccc(Cl)c(Cl)c3)cc2)C1 (configuration not stated)	.	.	/	.	.	/	/
CC1CCN(S(=O)(=O)c2ccc(NC(=O)Cn3nnc(-c4ccccc4)n3)cc2)CC1	.	.	.	.	56	.	.
COc1ccc(N2CCN(S(=O)(=O)c3cc4c(cc3C)N(C(C)=O)CCO4)CC2)cc1	.	.	.	.	.	/	/
CCCCN1C(=O)C(=O)NC[C@@H]1CCCCN	.	.	.	.	.	/	/
O=C(COc1ccc(Cl)cc1Cl)NCc1ccco1	.	.	.	.	.	/	/
CCCS(=O)(=O)N1CCCC(C(=O)Oc2ccc(OC)cc2)C1 (configuration not stated)	.	.	.	.	82.7	.	.
Cc1ccc(Cl)cc1NC(=O)COC(=O)C1CCCC1	.	.	.	.	54.9	.	.
O=C(CSc1ncnc2c1cnn2-c1ccccc1)NC1CCCC1	.	.	.	.	.	/	/
CCOc1cc2[nH]c(=S)n(CCC(=O)NC3CCCCC3)c(=O)c2cc1OCC	.	.	/	.	51.1	.	.
Cc1cc(C)n(CCNC(=O)c2cc(COc3c(F)cccc3F)on2)n1	.	.	.	.	.	/	/
O=C(CC1C[C@H](C(=O)N2CCCCC2)[C@@]2(CCc3ccccc3)c3[nH]c4ccccc4c3CCN2C1=O)NCCC1=CCCCC1 (some centres not stated)	.	.	.	.	60	.	.
Cc1cc(C(=O)Nc2ccc3c(c2)CCC3)ccc1[N+](=O)[O-]	.	.	.	.	78	.	.
COc1ccc(CN2C(=O)c3cccc4cccc2c34)cc1F	.	.	.	.	.	/	/
Cc1cc2cc(CNC(=O)Nc3ccc(Cl)c(Cl)c3)ccc2n1C	.	.	.	.	58	.	.
COc1ccc(CCNC(=O)c2ccccc2NS(=O)(=O)c2c(F)cccc2F)cc1	.	.	.	.	.	/	/
CCOC(=O)C(=O)NCc1ccc(/C=C2/N=C(C)C(C(=O)OCC)=C2O)o1	.	.	.	.	.	/	/
CS(=O)(=O)Nc1ccc(C(=O)NC2CCCC2)cc1	.	.	.	.	80	.	.
CC(=O)c1c(C)[nH]c(C(=O)OCC(=O)N(CC(C)C)C2CCS(=O)(=O)C2)c1C (configuration not stated)	.	.	.	.	.	/	/
C[n+]1cccc(C(=O)[O-])c1	.	.	.	.	.	/	/
COc1ccc(N(C(=O)Cn2nnc(-c3ccc(Cl)cc3)n2)C(C(=O)NCC2CCCO2)c2ccc(C)cc2)cc1 (configuration not stated)	.	.	.	.	55	.	.
COCc1cc(=O)n2[nH]c(-c3ccsc3-n3c(C)ccc3C)cc2n1	44.9	.	.	.	68.3	.	.
CCOC(=O)C1=CC[C@@H](c2ccccc2)N(S(=O)(=O)c2ccc(C)cc2)[C@@H]1C#N	.	/	/	.	/	/	/
Cc1ccccc1NC(=O)COC(=O)c1ccc(CSc2ccc(Cl)cc2)cc1	.	.	.	.	52.1	.	.
COc1ccc(S(=O)(=O)N2CCCCC2)cc1NC(=O)C1CC1C (configuration not stated)	.	.	.	.	.	/	/
N#Cc1c(SCC(=O)Nc2nccs2)nc2c(c1-c1ccco1)CCCC2	.	.	.	.	60	.	.
SMILES	SUMO1-SIM PPI	STEP block	Scp1 inh	LMPTP block	DNMT1 inh	DNMT1 inh conf	DNMT1 interf	others
COc1ccc(S(=O)(=O)/N=C2/NC(=O)/C(=C/c3ccco3)S2)cc1	.	.	.	.	64	.	.
COc1ccc(NC(=O)/C=C/c2ccco2)cn1	.	.	.	.	.	/	/
O=C(COC(=O)c1ccccc1O)Nc1ncc(Cl)cc1Cl	.	.	.	.	64	.	.
CNc1ccc(Br)cc(C(=O)/C=C/c2ccc3c(c2)OCO3)c1=O	.	.	.	.	65	.	.
CCOc1ccc(/C=C2\SC(=O)N(c3ccc(O)cc3)C2=O)cc1OC	/	/	.	/	/	/	/
Cc1cc(=O)n2[nH]c(-c3ccsc3-n3c(C)ccc3C)cc2n1	.	.	.	.	66.9	.	.
N#CCCN(C(=O)COC(=O)Cc1ccc(Br)cc1)c1ccccc1	.	.	.	.	.	/	/
CCOC(=O)CCCCC(=O)NC(CO)C(=O)NC (configuration not stated)	.	.	.	.	59	.	.
COCCCNC(=O)COc1cc2c(c3oc(=O)c(C)c(C)c13)CCC(C)(C)O2	.	.	.	.	.	/	/
Cc1ccc(-n2nc3ccc(NC(=O)c4cccc([N+](=O)[O-])c4C)cc3n2)cc1	.	.	.	.	63	.	.
CO[C@H]1CN(C)C(=O)c2ccc(NC(=O)C3CCC3)cc2OC[C@H](C)N(CC2CCCCC2)C[C@@H]1C	.	/	/	.	/	/	/
CC1(C)CC2(C)CC(=O)C1C(C(=O)O)C2C(=O)O (configuration not stated)	.	.	/	.	.	/	/
Cn1c(-c2cccc(OCc3ccccc3)c2)nc2c1c(=O)[nH]c(=O)n2Cc1ccccc1	.	.	.	.	57.0	.	.
O=Nc1c(O)ccc2cc(S(=O)(=O)O)ccc12	.	.	.	.	.	/	/
NNC(=O)c1nc[nH]c1C(=O)Nc1ccccc1	.	.	.	.	66	.	.
C[c-]1[c-](C)[c-](C)[c-](C)[c-]1C.[Fe].c1cc2nccc(N3CCCC3)[c-]2c1 (configuration not stated)	120	77	68!	71	102!	.	.
Cc1cccc(C)c1-n1nnnc1C(c1cc2ccccc2o1)N1CCN(C/C=C/c2ccccc2)CC1 (configuration not stated)	.	.	/	.	63	.	.
COC(=O)c1c(C(=O)OC)c(C)n(Cc2ccco2)c1C	.	.	.	.	.	/	/
CCOc1ccccc1N1CC(C(=O)Nc2cc(S(C)(=O)=O)ccc2Cl)CC1=O (configuration not stated)	.	.	.	.	.	/	/
CN(C)c1ccc2cc(S(=O)(=O)O)cc(O)c2c1	.	.	67.3	.	63.0	.	.
COc1ccc(/C=N/NC(=O)c2nc(Cl)c(Cl)c(N)c2Cl)cc1COc1ccc(F)cc1F	.	.	.	.	53	.	.
Cc1ccc(OCCC(=O)NNC(=O)c2ccccc2F)cc1	.	.	.	.	.	/	/
CCC(C)NC(=O)COC(=O)c1ccccc1OCC(=O)Nc1ccc(Br)cc1 (configuration not stated)	.	.	.	.	51	.	.

Bioassay records deposited in PubChem BioAssay by Sanford-Burnham Center for Chemical Genomics.
